Laboratory results reported in ChEMBL document CHEMBL4251593, “Nontoxic combretafuranone analogues with high in vitro antibacterial activity” (Eur J Med Chem, 2018).
Values after ≈ are worked out from the molar mass of the structure shown.

Assays:
Klebsiella pneumoniae [1] = assay: Antibacterial activity against Klebsiella pneumoniae HK14368/08 clinical isolate after 24 hrs by microdilution assay; format: functional; conditions: HK14368/08, 24 h
Staphylococcus aureus [2] = assay: Antibacterial activity against methicillin-resistant Staphylococcus aureus HK5996/08 clinical isolate after 48 hrs by microdilution assay; format: functional; conditions: HK5996/08, 48 h
Staphylococcus aureus [3] = assay: Antibacterial activity against Staphylococcus aureus ATCC 6538 after 48 hrs by microdilution assay; format: functional; conditions: ATCC 6538, 48 h
HL-60 [4] = assay: Cytotoxicity against human HL60 cells assessed as reduction in cell viability after 48 hrs by ATPlite-based luminescent assay; conditions: HL-60, 48 h
Outline: (§1)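 Cells were grown […] with 10% FBS, glutamax, NEAA and pen/strep at 37 °C, 5% CO2. Media were DMEM for RPE-1, HepG2 and BJ (BJ plus 10 ng/ml bFGF), F-12K for PC3, and IMDM for K562/HL-60. Cells were seeded at 500 per well and dosed from DMSO at 12 concentrations, 40 µM to 1 nM, in triplicate. After 48 h, intracellular ATP was read by luminescence. ED50 was obtained by variable-slope nonlinear regression.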

[5] = system: Staphylococcus epidermidis; assay: Antibacterial activity against Staphylococcus epidermidis HK6966/08 clinical isolate after 48 hrs by microdilution assay; format: functional; conditions: HK6966/08, 48 h
Klebsiella pneumoniae [6] = assay: Antibacterial activity against Klebsiella pneumoniae HK11750/08 clinical isolate after 48 hrs by microdilution assay; format: functional; conditions: HK11750/08, 48 h
K562 [7] = assay: Induction of apoptosis in human K562 cells assessed as caspase 3/7 activity after 24 hrs by caspase-glo luminescent assay; format: cell-based; conditions: K562, 24 h
Outline: (§2)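 Cells were seeded at 500 per well in their growth media and exposed to 12 concentrations from 40 µM to 1 nM, delivered from DMSO, in triplicate. After 24 h, caspase-3/7 activity was read by Caspase-Glo luminescence. Data were normalized and ED50 was fitted by variable-slope nonlinear regression.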

Escherichia coli [8] = assay: Antibacterial activity against Escherichia coli ATCC 8739 after 48 hrs by microdilution assay; format: functional; conditions: ATCC 8739, 48 h
Outline: (§3)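 Broth microdilution in Mueller-Hinton medium buffered to pH 7.4 (±0.2), with DMSO as diluent at no more than 2% final. Compounds were tested as 2-fold serial dilutions from 2000 to 0.488 µmol/l. The inoculum was 0.5 McFarland (1.5×10^8 cfu/ml). Plates were held at 37 °C and read visually at 24 and 48 h. MIC was taken as 95% growth inhibition versus control, determined twice in duplicate.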

HepG2 [9] = assay: Induction of apoptosis in human HepG2 cells assessed as caspase 3/7 activity after 24 hrs by caspase-glo luminescent assay; format: cell-based; conditions: HepG2, 24 h; outline: as §2
Enterococcus sp. [10] = assay: Antibacterial activity against Enterococcus sp. HK14365/08 clinical isolate after 48 hrs by microdilution assay; format: functional; conditions: HK14365/08, 48 h
HL-60 [11] = assay: Induction of apoptosis in human HL60 cells assessed as caspase 3/7 activity after 24 hrs by caspase-glo luminescent assay; format: cell-based; conditions: HL-60, 24 h; outline: as §2
TERT-RPE1 [12] = assay: Induction of apoptosis in human RPE1 cells assessed as caspase 3/7 activity after 24 hrs by caspase-glo luminescent assay; format: cell-based; conditions: RPE-1, 24 h; outline: as §2
Enterococcus sp. [13] = assay: Antibacterial activity against Enterococcus sp. HK14365/08 clinical isolate after 24 hrs by microdilution assay; format: functional; conditions: HK14365/08, 24 h
K562 [14] = assay: Cytotoxicity against human K562 cells assessed as reduction in cell viability after 48 hrs by ATPlite-based luminescent assay; conditions: K562, 48 h; outline: as §1
BJ = assay: Cytotoxicity against human BJ cells assessed as reduction in cell viability after 48 hrs by ATPlite-based luminescent assay; outline: as §1
Escherichia coli [15] = assay: Antibacterial activity against Escherichia coli ATCC 8739 after 24 hrs by microdilution assay; format: functional; conditions: ATCC 8739, 24 h; outline: as §3
TERT-RPE1 [16] = assay: Cytotoxicity against human RPE1 cells assessed as reduction in cell viability after 48 hrs by ATPlite-based luminescent assay; conditions: RPE-1, 48 h; outline: as §1
PC-3 [17] = assay: Cytotoxicity against human PC3 cells assessed as reduction in cell viability after 48 hrs by ATPlite-based luminescent assay; conditions: PC-3, 48 h; outline: as §1
[18] = system: Staphylococcus epidermidis; assay: Antibacterial activity against Staphylococcus epidermidis HK6966/08 clinical isolate after 24 hrs by microdilution assay; format: functional; conditions: HK6966/08, 24 h
Staphylococcus aureus [19] = assay: Antibacterial activity against Staphylococcus aureus ATCC 6538 after 24 hrs by microdilution assay; format: functional; conditions: ATCC 6538, 24 h
HepG2 [20] = assay: Cytotoxicity against human HepG2 cells assessed as reduction in cell viability after 48 hrs by ATPlite-based luminescent assay; conditions: HepG2, 48 h; outline: as §1
Klebsiella pneumoniae [21] = assay: Antibacterial activity against Klebsiella pneumoniae HK14368/08 clinical isolate after 48 hrs by microdilution assay; format: functional; conditions: HK14368/08, 48 h
Klebsiella pneumoniae [22] = assay: Antibacterial activity against Klebsiella pneumoniae HK11750/08 clinical isolate after 24 hrs by microdilution assay; format: functional; conditions: HK11750/08, 24 h
Pseudomonas aeruginosa [23] = assay: Antibacterial activity against Pseudomonas aeruginosa ATCC 9027 after 48 hrs by microdilution assay; format: functional; conditions: ATCC 9027, 48 h; outline: as §3
Pseudomonas aeruginosa [24] = assay: Antibacterial activity against Pseudomonas aeruginosa ATCC 9027 after 24 hrs by microdilution assay; format: functional; conditions: ATCC 9027, 24 h; outline: as §3
MCF7 = assay: Cytotoxicity against human MCF7 cells assessed as reduction in cell viability after 48 hrs by ATPlite-based luminescent assay; conditions: MCF7, 48 h
PC-3 [25] = assay: Induction of apoptosis in human PC3 cells assessed as caspase 3/7 activity after 24 hrs by caspase-glo luminescent assay; format: cell-based; conditions: PC-3, 24 h; outline: as §2
Staphylococcus aureus [26] = assay: Antibacterial activity against methicillin-resistant Staphylococcus aureus HK5996/08 clinical isolate after 24 hrs by microdilution assay; format: functional; conditions: HK5996/08, 24 h

SMILES	MIC95 (Klebsiella pneumoniae [1]) [µM]	MIC95 (Staphylococcus aureus [2]) [µM]	MIC95 (Staphylococcus aureus [3]) [µM]	IC50 (HL-60 [4]) [µM]	MIC95 [5] [µM]	MIC95 (Klebsiella pneumoniae [6]) [µM]	IC50 (K562 [7]) [µM]	MIC95 (Escherichia coli [8]) [µM]	IC50 (HepG2 [9]) [µM]	MIC95 (Enterococcus sp. [10]) [µM]	IC50 (HL-60 [11]) [µM]	IC50 (TERT-RPE1 [12]) [µM]	MIC95 (Enterococcus sp. [13]) [µM]	IC50 (K562 [14]) [µM]	IC50 (BJ) [µM]	MIC95 (Escherichia coli [15]) [µM]	IC50 (TERT-RPE1 [16]) [µM]	IC50 (PC-3 [17]) [µM]	MIC95 [18] [µM]	MIC95 (Staphylococcus aureus [19]) [µM]	other results
O=C1OCC(c2ccc(C(F)(F)F)cc2)=C1c1ccc(Br)cc1	> 500	62.5 (≈ 23.9 µg/mL)	62.5 (≈ 23.9 µg/mL)	> 40	125 (≈ 47.9 µg/mL)	> 500	> 40	> 500	> 40	> 500	> 40	> 40	> 500	> 40	> 40	> 500	16.4	> 40	125 (≈ 47.9 µg/mL)	62.5 (≈ 23.9 µg/mL)	IC50 (HepG2 [20]): 11.4 µM; MIC95 (Klebsiella pneumoniae [21]): > 500 µM; MIC95 (Klebsiella pneumoniae [22]): > 500 µM; MIC95 (Pseudomonas aeruginosa [23]): > 500 µM; MIC95 (Pseudomonas aeruginosa [24]): > 500 µM; IC50 (MCF7): 6.37 µM; IC50 (PC-3 [25]): > 40 µM; MIC95 (Staphylococcus aureus [26]): 62.5 µM (≈ 23.9 µg/mL)
CC(=O)OCC1(COC(C)=O)OC(=O)C(c2ccc(Br)cc2)=C1c1ccc(C)cc1	> 125	> 125	> 125	> 40	> 125	> 125	> 40	> 125	> 40	> 125	> 40	> 40	> 125	> 40	> 40	> 125	> 40	> 40	> 125	> 125	IC50 (HepG2 [20]): > 40 µM; MIC95 (Klebsiella pneumoniae [21]): > 125 µM; MIC95 (Klebsiella pneumoniae [22]): > 125 µM; MIC95 (Pseudomonas aeruginosa [23]): > 125 µM; MIC95 (Pseudomonas aeruginosa [24]): > 125 µM; IC50 (MCF7): > 40 µM; IC50 (PC-3 [25]): > 40 µM; MIC95 (Staphylococcus aureus [26]): > 125 µM
O=C1OCC(c2ccc(C(F)(F)F)cc2)=C1c1c[nH]c2ccccc12	> 125	> 125	> 125	0.67	> 125	> 125	> 40	> 125	> 40	> 125	2.94	1.54	> 125	0.26	> 40	> 125	0.87	> 40	> 125	> 125	IC50 (HepG2 [20]): > 40 µM; MIC95 (Klebsiella pneumoniae [21]): > 125 µM; MIC95 (Klebsiella pneumoniae [22]): > 125 µM; MIC95 (Pseudomonas aeruginosa [23]): > 125 µM; MIC95 (Pseudomonas aeruginosa [24]): > 125 µM; IC50 (MCF7): > 40 µM; IC50 (PC-3 [25]): > 40 µM; MIC95 (Staphylococcus aureus [26]): > 125 µM
COc1cc(OC)c(C2=C(c3ccc(OC)c(OC)c3OC)COC2=O)c(OC)c1	> 500	62.5 (≈ 26 µg/mL)	31.2 (≈ 13 µg/mL)	> 40	125 (≈ 52.1 µg/mL)	> 500	> 40	> 500	> 40	> 500	> 40	> 40	> 500	22.8	> 40	> 500	> 40	> 40	125 (≈ 52.1 µg/mL)	31.2 (≈ 13 µg/mL)	IC50 (HepG2 [20]): > 40 µM; MIC95 (Klebsiella pneumoniae [21]): > 500 µM; MIC95 (Klebsiella pneumoniae [22]): > 500 µM; MIC95 (Pseudomonas aeruginosa [23]): > 500 µM; MIC95 (Pseudomonas aeruginosa [24]): > 500 µM; IC50 (MCF7): > 40 µM; IC50 (PC-3 [25]): > 40 µM; MIC95 (Staphylococcus aureus [26]): 62.5 µM (≈ 26 µg/mL)
O=C1OCC(c2ccc(O)c(O)c2)=C1c1ccc(O)cc1	> 500	500 (≈ 142 µg/mL)	500 (≈ 142 µg/mL)	> 40	500 (≈ 142 µg/mL)	> 500	> 40	> 500	> 40	500 (≈ 142 µg/mL)	> 40	> 40	500 (≈ 142 µg/mL)	16.2	> 40	> 500	> 40	> 40	250 (≈ 71.1 µg/mL)	250 (≈ 71.1 µg/mL)	IC50 (HepG2 [20]): > 40 µM; MIC95 (Klebsiella pneumoniae [21]): > 500 µM; MIC95 (Klebsiella pneumoniae [22]): > 500 µM; MIC95 (Pseudomonas aeruginosa [23]): > 500 µM; MIC95 (Pseudomonas aeruginosa [24]): > 500 µM; IC50 (MCF7): > 40 µM; IC50 (PC-3 [25]): > 40 µM; MIC95 (Staphylococcus aureus [26]): 250 µM (≈ 71.1 µg/mL)
COc1ccc(C2=C(c3ccc4c(c3)OCO4)COC2=O)cc1	> 500	> 500	15.6 (≈ 4.85 µg/mL)	15.5	500 (≈ 155 µg/mL)	> 500	> 40	> 500	> 40	> 500	> 40	> 40	> 500	15.7	> 40	> 500	> 40	> 40	125 (≈ 38.8 µg/mL)	7.81 (≈ 2.42 µg/mL)	IC50 (HepG2 [20]): > 40 µM; MIC95 (Klebsiella pneumoniae [21]): > 500 µM; MIC95 (Klebsiella pneumoniae [22]): > 500 µM; MIC95 (Pseudomonas aeruginosa [23]): > 500 µM; MIC95 (Pseudomonas aeruginosa [24]): > 500 µM; IC50 (MCF7): > 40 µM; IC50 (PC-3 [25]): > 40 µM; MIC95 (Staphylococcus aureus [26]): > 500 µM
